According to ChEMBL document CHEMBL1152489, “Synthesis and biological evaluation of a novel series of 1,5-benzothiazepine derivatives as potential antimicrobial agents” (2009):
Calls of active or inactive are those of the source. The rule behind the calls is not given here.

Key:
Candida albicans [1] = experiment: Antifungal activity against Candida albicans ATCC 10231 at 50 ug/disk after 24 hrs by disk diffusion method; assay type: functional; settings: for zone of inhibition at 50 µg/disc: ATCC 10231, 24 h, read-out: IZ
Summary of the method: (§1)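 Disk diffusion on media seeded with the organism. Sterile paper discs (6 mm) carried test compound dissolved in DMSO at 12.5, 50, 100 or 200 µg/disc. DMSO-only discs served as controls. Plates were incubated 24 h at 37 °C. The read-out is the growth-inhibition zone diameter in mm, averaged over three trials (±1 mm).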

Staphylococcus aureus [2] = experiment: Antibacterial activity against Staphylococcus aureus ATCC 25923 at 100 ug/disk after 24 hrs by disk diffusion method; assay type: functional; settings: for zone of inhibition at 100 µg/disc: ATCC 25923, 24 h, read-out: IZ; summary of the method: as §1
Staphylococcus aureus [3] = experiment: Antibacterial activity against Staphylococcus aureus ATCC 25923 at 200 ug/disk after 24 hrs by disk diffusion method; assay type: functional; settings: for zone of inhibition at 200 µg/disc: ATCC 25923, 24 h, read-out: IZ; summary of the method: as §1
[4] = test system: Staphylococcus epidermidis; experiment: Antibacterial activity against Staphylococcus epidermidis ATCC 26069 at 50 ug/disk after 24 hrs by disk diffusion method; assay type: functional; settings: for zone of inhibition at 50 µg/disc: ATCC 26069, 24 h, read-out: IZ; summary of the method: as §1
[5] = test system: Staphylococcus epidermidis; experiment: Antibacterial activity against Staphylococcus epidermidis ATCC 26069 at 200 ug/disk after 24 hrs by disk diffusion method; assay type: functional; settings: for zone of inhibition at 200 µg/disc: ATCC 26069, 24 h, read-out: IZ; summary of the method: as §1
Escherichia coli [6] = experiment: Antibacterial activity against Escherichia coli ATCC 44752 at 50 ug/disk after 24 hrs by disk diffusion method; assay type: functional, organism-based; summary of the method: as §1
[7] = test system: Staphylococcus epidermidis; experiment: Antibacterial activity against Staphylococcus epidermidis ATCC 26069 at 100 ug/disk after 24 hrs by disk diffusion method; assay type: functional; settings: for zone of inhibition at 100 µg/disc: ATCC 26069, 24 h, read-out: IZ; summary of the method: as §1
Candida albicans [8] = experiment: Antifungal activity against Candida albicans ATCC 10231 at 200 ug/disk after 24 hrs by disk diffusion method; assay type: functional; settings: for zone of inhibition at 200 µg/disc: ATCC 10231, 24 h, read-out: IZ; summary of the method: as §1
Escherichia coli [9] = experiment: Antibacterial activity against Escherichia coli ATCC 44752 at 200 ug/disk after 24 hrs by disk diffusion method; assay type: functional, organism-based; summary of the method: as §1
Staphylococcus aureus [10] = experiment: Antibacterial activity against Staphylococcus aureus ATCC 25923 at 50 ug/disk after 24 hrs by disk diffusion method; assay type: functional; settings: for zone of inhibition at 50 µg/disc: ATCC 25923, 24 h, read-out: IZ; summary of the method: as §1
Escherichia coli [11] = experiment: Antibacterial activity against Escherichia coli ATCC 44752 at 100 ug/disk after 24 hrs by disk diffusion method; assay type: functional, organism-based; summary of the method: as §1
Candida albicans [12] = experiment: Antifungal activity against Candida albicans ATCC 10231 at 100 ug/disk after 24 hrs by disk diffusion method; assay type: functional; settings: for zone of inhibition at 100 µg/disc: ATCC 10231, 24 h, read-out: IZ; summary of the method: as §1

SMILES | zone of inhibition at 50 µg/disc (Candida albicans [1]) [mm] | zone of inhibition at 100 µg/disc (Staphylococcus aureus [2]) [mm] | zone of inhibition at 200 µg/disc (Staphylococcus aureus [3]) [mm] | zone of inhibition at 50 µg/disc [4] [mm] | zone of inhibition at 200 µg/disc [5] [mm] | inhibition zone (IZ) (Escherichia coli [6]) | zone of inhibition at 100 µg/disc [7] [mm] | zone of inhibition at 200 µg/disc (Candida albicans [8]) [mm] | inhibition zone (IZ) (Escherichia coli [9]) | zone of inhibition at 50 µg/disc (Staphylococcus aureus [10]) [mm] | inhibition zone (IZ) (Escherichia coli [11]) | zone of inhibition at 100 µg/disc (Candida albicans [12]) [mm] | inhibition zone (IZ) (Candida albicans [1]) | also measured
CC(=O)C1=C(C)Nc2cc(Cl)ccc2SC1c1ccc(Cl)cc1 (centres undefined) | 10 | 7.5 | 10 | 7 | 10 | inactive | 7.5 | 13 | inactive | 7 | inactive | 11 |  | 
CCOC(=O)C1=C(C)Nc2ccccc2SC1c1ccc(F)cc1 (centres undefined) |  |  |  |  |  | inactive |  |  | inactive |  | inactive |  | inactive | inhibition zone (IZ) (Staphylococcus aureus [2]): inactive; inhibition zone (IZ) (Staphylococcus aureus [3]): inactive; inhibition zone (IZ) [4]: inactive; inhibition zone (IZ) [5]: inactive; inhibition zone (IZ) [7]: inactive; inhibition zone (IZ) (Candida albicans [8]): inactive; inhibition zone (IZ) (Staphylococcus aureus [10]): inactive; inhibition zone (IZ) (Candida albicans [12]): inactive
CC(=O)C1=C(C)Nc2cc(Cl)ccc2SC1c1ccccc1[N+](=O)[O-] (centres undefined) |  | 7 | 8 | 7 | 8 | inactive | 8 |  | inactive | 7 | inactive |  | inactive | inhibition zone (IZ) (Candida albicans [8]): inactive; inhibition zone (IZ) (Candida albicans [12]): inactive
CCOC(=O)C1=C(C)Nc2ccccc2SC1c1ccc(C)cc1 (centres undefined) |  |  |  |  |  | inactive |  |  | inactive |  | inactive |  | inactive | inhibition zone (IZ) (Staphylococcus aureus [2]): inactive; inhibition zone (IZ) (Staphylococcus aureus [3]): inactive; inhibition zone (IZ) [4]: inactive; inhibition zone (IZ) [5]: inactive; inhibition zone (IZ) [7]: inactive; inhibition zone (IZ) (Candida albicans [8]): inactive; inhibition zone (IZ) (Staphylococcus aureus [10]): inactive; inhibition zone (IZ) (Candida albicans [12]): inactive
CC(=O)C1=C(C)Nc2ccccc2SC1c1ccccc1[N+](=O)[O-] (centres undefined) | 11 | 11 | 12 | 7 | 10 | inactive | 9 | 16 | inactive | 8 | inactive | 13 |  | 
CC(=O)C1=C(C)Nc2cc(Cl)ccc2SC1c1ccc([N+](=O)[O-])cc1 (centres undefined) | 9 | 7 | 11 | 10 | 11 | inactive | 11 | 14 | inactive | 7 | inactive | 11 |  | 
CC(=O)C1=C(C)Nc2ccccc2SC1c1ccccc1Cl (centres undefined) | 12 | 8 | 9 | 7.5 | 9 | inactive | 7.5 | 15 | inactive | 8 | inactive | 15 |  | 
CCOC(=O)C1=C(C)Nc2ccccc2SC1c1ccc([N+](=O)[O-])cc1 (centres undefined) |  | 6.5 | 7 |  |  | inactive |  | 7 | inactive |  | inactive | 6.5 | inactive | inhibition zone (IZ) [4]: inactive; inhibition zone (IZ) [5]: inactive; inhibition zone (IZ) [7]: inactive; inhibition zone (IZ) (Staphylococcus aureus [10]): inactive
CC(=O)C1=C(C)Nc2ccccc2SC1c1ccc(Cl)cc1Cl (centres undefined) | 9 | 7 | 10 | 7 | 11 | inactive | 8 | 14 | inactive | 7 | inactive | 10 |  | 
CC(=O)C1=C(C)Nc2ccccc2SC1c1ccc([N+](=O)[O-])cc1 (centres undefined) | 16 | 12 | 13 | 10 | 13 | inactive | 12 | 20 | inactive | 10 | inactive | 18 |  | 
CC(=O)C1=C(C)Nc2cc(Cl)ccc2SC1c1ccccc1Cl (centres undefined) | 10 | 8 | 11 | 7 | 10 | inactive | 7 | 15 | inactive | 7 | inactive | 12 |  | 
CC(=O)C1=C(C)Nc2cc(Cl)ccc2SC1c1ccc(Br)cc1 (centres undefined) | 10 | 10 | 11 | 9 | 11 | inactive | 10 | 15 | inactive | 9 | inactive | 11 |  | 
CCOC(=O)C1=C(C)Nc2ccccc2SC1c1ccccc1Cl (centres undefined) |  |  |  |  |  | inactive |  |  | inactive |  | inactive |  | inactive | inhibition zone (IZ) (Staphylococcus aureus [2]): inactive; inhibition zone (IZ) (Staphylococcus aureus [3]): inactive; inhibition zone (IZ) [4]: inactive; inhibition zone (IZ) [5]: inactive; inhibition zone (IZ) [7]: inactive; inhibition zone (IZ) (Candida albicans [8]): inactive; inhibition zone (IZ) (Staphylococcus aureus [10]): inactive; inhibition zone (IZ) (Candida albicans [12]): inactive
CC(=O)C1=C(C)Nc2cc(Cl)ccc2SC1c1ccccc1 (centres undefined) | 7 | 7 | 10 | 7 | 11 | inactive | 8 | 13 | inactive | 7 | inactive | 9 |  | 
CC(=O)C1=C(C)Nc2ccccc2SC1c1ccc(F)cc1 (centres undefined) | 18 | 9 | 10 | 10 | 11 | inactive | 11 | 20 | inactive | 7 | inactive | 20 |  | 
CC(=O)C1=C(C)Nc2cc(Cl)ccc2SC1c1ccc(F)cc1 (centres undefined) | 8 | 9 | 9 | 7 | 8 | inactive | 8 | 10 | inactive | 8 | inactive | 9 |  | 
CC(=O)C1=C(C)Nc2cc(Cl)ccc2SC1c1ccc(Cl)cc1Cl (centres undefined) |  | 7 | 10 |  |  | inactive |  |  | inactive |  | inactive |  | inactive | inhibition zone (IZ) [4]: inactive; inhibition zone (IZ) [5]: inactive; inhibition zone (IZ) [7]: inactive; inhibition zone (IZ) (Candida albicans [8]): inactive; inhibition zone (IZ) (Staphylococcus aureus [10]): inactive; inhibition zone (IZ) (Candida albicans [12]): inactive
